Legend:
[1] = Growth inhibition of human HBC5 cells after 48 hrs by sulforhodamine B assay; format: functional; details: HBC5, 48 h
Method in brief: (§1)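 Yamori 39-line human cancer panel, NCI method with modifications. Cells plated in RPMI 1640 plus 5% FBS, attached overnight, then exposed 48 h to compound at 10^-8, 10^-7, 10^-6, 10^-5 and 10^-4 M. Sulforhodamine B staining read at 525 nm; % growth = 100[(T−T0)/(C−T0)] from duplicate-point averages, with T0 the time-zero absorbance. GI50 is the concentration giving 50.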

NCI-H460 = assay: Growth inhibition of human NCI-H460 cells after 48 hrs by sulforhodamine B assay; format: functional; details: NCI-H460, 48 h; method in brief: as §1
DMS-273 = assay: Growth inhibition of human DMS273 cells after 48 hrs by sulforhodamine B assay; format: functional; details: DMS-273, 48 h; method in brief: as §1
SNB-75 = assay: Growth inhibition of human SNB75 cells after 48 hrs by sulforhodamine B assay; format: functional; details: SNB-75, 48 h; method in brief: as §1
[2] = Growth inhibition of human HBC4 cells after 48 hrs by sulforhodamine B assay; format: functional; details: HBC4, 48 h; method in brief: as §1
Human gammaherpesvirus 4 [3] = assay: Induction of EBV-early antigen expressed in human Raji cells at 10^-6 M after 48 hrs by immunofluorescence assay relative to control; format: organism-based; details: human gammaherpesvirus 4, raji, 1 µM
Method in brief: (§2)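 Raji B-lymphoblastoid cells (5 × 10^5/mL) in RPMI 1640 with 10% FBS, with 4 mM sodium n-butyrate as synergist and test compound at 10^-7 or 10^-6 M (final DMSO 0.4%). Incubated 48 h at 37 °C under 5% CO2. Smears were stained by indirect immunofluorescence using NPC patient serum and FITC anti-human IgG. At least 500 cells counted; % EA-positive recorded; n = 3, SEM.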

MKN-7 = assay: Growth inhibition of human MKN7 cells after 48 hrs by sulforhodamine B assay; format: functional; details: MKN-7, 48 h; method in brief: as §1
HCT-116 = assay: Growth inhibition of human HCT116 cells after 48 hrs by sulforhodamine B assay; format: functional; details: HCT-116, 48 h; method in brief: as §1
LOX IMVI = assay: Growth inhibition of human LOXIMVI cells after 48 hrs by sulforhodamine B assay; format: functional; method in brief: as §1
SF-539 = assay: Growth inhibition of human SF539 cells after 48 hrs by sulforhodamine B assay; format: functional; details: SF-539, 48 h; method in brief: as §1
ACHN = assay: Growth inhibition of human ACHN cells after 48 hrs by sulforhodamine B assay; format: functional; method in brief: as §1
SF-268 = assay: Growth inhibition of human SF268 cells after 48 hrs by sulforhodamine B assay; format: functional; details: SF-268, 48 h; method in brief: as §1
[4] = Cytotoxicity against human Raji cells assessed as cell viability at 10^-7 M; format: cell-based; details: read-out: Activity
[5] = Growth inhibition of human HCC2998 cells after 48 hrs by sulforhodamine B assay; format: functional; details: HCC 2998, 48 h; method in brief: as §1
[6] = Growth inhibition of human RXF631L cells after 48 hrs by sulforhodamine B assay; format: functional; details: RXF 631, 48 h; method in brief: as §1
DMS-114 = assay: Growth inhibition of human DMS114 cells after 48 hrs by sulforhodamine B assay; format: functional; details: DMS-114, 48 h; method in brief: as §1
MKN-45 = assay: Growth inhibition of human MKN45 cells after 48 hrs by sulforhodamine B assay; format: functional; details: MKN-45, 48 h; method in brief: as §1
Human gammaherpesvirus 4 [7] = assay: Induction of EBV-early antigen expressed in human Raji cells at 10^-7 M after 48 hrs by immunofluorescence assay relative to control; format: organism-based; details: human gammaherpesvirus 4, raji, 0.1 µM; method in brief: as §2
OVCAR-5 = assay: Growth inhibition of human OVCAR5 cells after 48 hrs by sulforhodamine B assay; format: functional; details: OVCAR-5, 48 h; method in brief: as §1
MKN-28 = assay: Growth inhibition of human MKN28 cells after 48 hrs by sulforhodamine B assay; format: functional; details: MKN-28, 48 h; method in brief: as §1
[8] = Octanol-water partition coefficient, log P of the compound by HPLC analysis; format: physicochemical
Method in brief: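 log P was estimated from HPLC retention, with column dead time measured using unretained formamide.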

MKN-74 = assay: Growth inhibition of human MKN74 cells after 48 hrs by sulforhodamine B assay; format: functional; details: MKN-74, 48 h; method in brief: as §1
[9] = Growth inhibition of human BSY1 cells after 48 hrs by sulforhodamine B assay; format: functional; details: BSY-1, 48 h; method in brief: as §1
NCI-H522 = assay: Growth inhibition of human NCI-H522 cells after 48 hrs by sulforhodamine B assay; format: functional; details: NCI-H522, 48 h; method in brief: as §1
OVCAR-8 = assay: Growth inhibition of human OVCAR8 cells after 48 hrs by sulforhodamine B assay; format: functional; details: OVCAR-8, 48 h; method in brief: as §1
NCI-H226 = assay: Growth inhibition of human NCI-H226 cells after 48 hrs by sulforhodamine B assay; format: functional; details: NCI-H226, 48 h; method in brief: as §1
HT-29 = assay: Growth inhibition of human HT-29 cells after 48 hrs by sulforhodamine B assay; format: functional; details: HT-29, 48 h; method in brief: as §1
U-251 = assay: Growth inhibition of human U251 cells after 48 hrs by sulforhodamine B assay; format: functional; details: U-251, 48 h; method in brief: as §1
[10] = biological target: T1, Protein kinase C delta type (Homo sapiens, UniProt Q05655); assay: Inhibition of [3H]PDBu binding to PKCdelta-C1A domain peptide (unknown origin)
Method in brief: (§3)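 Competitive [3H]PDBu binding used 14 or 40 nM PKCδ C1 peptide and 20 nM [3H]PDBu (19.6 Ci/mmol), in 50 mM Tris-maleate (pH 7.4 at 4 °C) with 50 µg/mL phosphatidylserine, 3 mg/mL bovine γ-globulin and varied inhibitor concentrations. IC50 was taken as 50% inhibition of specific binding. Ki was derived by the Sharkey–Blumberg method.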

HCT-15 = assay: Growth inhibition of human HCT15 cells after 48 hrs by sulforhodamine B assay; format: functional; details: HCT-15, 48 h; method in brief: as §1
NCI-H23 = assay: Growth inhibition of human NCI-H23 cells after 48 hrs by sulforhodamine B assay; format: functional; details: NCI-H23, 48 h; method in brief: as §1
SF-295 = assay: Growth inhibition of human SF295 cells after 48 hrs by sulforhodamine B assay; format: functional; details: SF-295, 48 h; method in brief: as §1
[11] = Cytotoxicity against human Raji cells assessed as cell viability at 10^-6 M; format: cell-based; details: read-out: Activity
KM12 = assay: Growth inhibition of human KM12 cells after 48 hrs by sulforhodamine B assay; format: functional; details: KM12, 48 h; method in brief: as §1
[12] = Growth inhibition of human MKN1 cells after 48 hrs by sulforhodamine B assay; format: functional; details: MKN-1, 48 h; method in brief: as §1
PC-3 = assay: Growth inhibition of human PC3 cells after 48 hrs by sulforhodamine B assay; format: functional; details: PC-3, 48 h; method in brief: as §1
A549 = assay: Growth inhibition of human A549 cells after 48 hrs by sulforhodamine B assay; format: functional; details: A549, 48 h; method in brief: as §1
OVCAR-4 = assay: Growth inhibition of human OVCAR4 cells after 48 hrs by sulforhodamine B assay; format: functional; details: OVCAR-4, 48 h; method in brief: as §1
MDA-MB-231 = assay: Growth inhibition of human MDA-MB-231 cells after 48 hrs by sulforhodamine B assay; format: functional; details: MDA-MB-231, 48 h; method in brief: as §1
[13] = biological target: T1, Protein kinase C delta type; assay: Inhibition of [3H]PDBu binding to PKCdelta-C1B domain peptide (unknown origin); method in brief: as §3
St-4 = assay: Growth inhibition of human St-4 cells after 48 hrs by sulforhodamine B assay; format: functional; details: St-4, 48 h; method in brief: as §1
MCF7 = assay: Growth inhibition of human MCF7 cells after 48 hrs by sulforhodamine B assay; format: functional; details: MCF7, 48 h; method in brief: as §1
DU-145 = assay: Growth inhibition of human DU145 cells after 48 hrs by sulforhodamine B assay; format: functional; details: DU-145, 48 h; method in brief: as §1
SK-OV-3 = assay: Growth inhibition of human SKOV3 cells after 48 hrs by sulforhodamine B assay; format: functional; details: SK-OV-3, 48 h; method in brief: as §1
SNB-78 = assay: Growth inhibition of human SNB78 cells after 48 hrs by sulforhodamine B assay; format: functional; details: SNB-78, 48 h; method in brief: as §1
OVCAR-3 = assay: Growth inhibition of human OVCAR3 cells after 48 hrs by sulforhodamine B assay; format: functional; details: OVCAR-3, 48 h; method in brief: as §1

T1 sequence (Q05655 whole entry, the tested form may be a part): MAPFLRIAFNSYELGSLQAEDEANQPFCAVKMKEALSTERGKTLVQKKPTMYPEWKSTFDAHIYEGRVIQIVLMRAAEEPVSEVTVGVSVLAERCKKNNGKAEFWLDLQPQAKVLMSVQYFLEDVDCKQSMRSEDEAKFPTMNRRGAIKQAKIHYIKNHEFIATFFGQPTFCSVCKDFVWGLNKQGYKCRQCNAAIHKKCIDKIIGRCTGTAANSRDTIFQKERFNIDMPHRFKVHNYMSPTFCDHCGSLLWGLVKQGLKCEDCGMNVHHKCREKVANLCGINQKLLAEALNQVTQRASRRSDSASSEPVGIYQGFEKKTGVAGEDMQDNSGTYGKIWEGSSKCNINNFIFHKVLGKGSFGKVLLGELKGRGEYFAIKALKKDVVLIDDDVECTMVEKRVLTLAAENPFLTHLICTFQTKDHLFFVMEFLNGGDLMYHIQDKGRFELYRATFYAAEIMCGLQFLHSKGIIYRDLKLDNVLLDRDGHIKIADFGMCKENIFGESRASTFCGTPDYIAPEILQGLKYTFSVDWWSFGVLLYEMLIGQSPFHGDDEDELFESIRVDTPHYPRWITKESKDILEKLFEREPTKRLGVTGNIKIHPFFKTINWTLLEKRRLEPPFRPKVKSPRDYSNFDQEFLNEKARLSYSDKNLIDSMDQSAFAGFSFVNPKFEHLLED

CC1(C)CC[C@@H]2CC(=O)O[C@@H](CO)CC(=O)O[C@@H]3C[C@@H](CCCCc4cccc(O)c4)O[C@@]1(C3)O2
GI50 [1]: 17.4 µM
GI50 (NCI-H460): 2.51 µM
GI50 (DMS-273): 12.6 µM
GI50 (SNB-75): 15.8 µM

CC1(C)CC[C@@H]2CC(=O)O[C@@H](CO)CC(=O)O[C@@H]3C[C@@H](CCCCc4cc(O)ccc4I)O[C@@]1(C3)O2
GI50 [1]: 15.8 µM
GI50 [2]: 0.158 µM
Activity (Human gammaherpesvirus 4 [3]): 1.4%
GI50 (MKN-7): 11.5 µM
GI50 (HCT-116): 10.5 µM
GI50 (LOX IMVI): 2 µM
GI50 (SF-539): 11 µM
GI50 (ACHN): 10.7 µM
GI50 (SF-268): 13.8 µM
viability at 0.1 µM [4]: 50%
GI50 (NCI-H460): 10.5 µM
GI50 [5]: 0.891 µM
GI50 [6]: 12.9 µM
GI50 (DMS-114): 11 µM
GI50 (MKN-45): 12 µM
Activity (Human gammaherpesvirus 4 [7]): 1.3%
GI50 (DMS-273): 0.251 µM
GI50 (OVCAR-5): 5.13 µM
GI50 (MKN-28): 0.813 µM
logP [8]: 4.2
GI50 (MKN-74): 11.7 µM
GI50 [9]: 9.77 µM
GI50 (NCI-H522): 11.7 µM
GI50 (OVCAR-8): 16.2 µM
GI50 (NCI-H226): 12.6 µM
GI50 (HT-29): 13.8 µM
GI50 (U-251): 12.9 µM
Ki [10]: 0.11 µM
GI50 (HCT-15): 15.1 µM
GI50 (NCI-H23): 7.94 µM
GI50 (SF-295): 6.31 µM
viability at 1 µM [11]: 50%
GI50 (KM12): 10.5 µM
GI50 [12]: 10.7 µM
GI50 (PC-3): 4.68 µM
GI50 (A549): 4.07 µM
GI50 (SNB-75): 10.5 µM
GI50 (OVCAR-4): 13.8 µM
GI50 (MDA-MB-231): 1.55 µM
Ki [13]: 0.0046 µM
GI50 (St-4): 0.427 µM
GI50 (MCF7): 13.8 µM
GI50 (DU-145): 12.9 µM
GI50 (SK-OV-3): 15.8 µM
GI50 (SNB-78): 15.1 µM
GI50 (OVCAR-3): 5.89 µM

CC1(C)CC[C@@H]2CC(=O)O[C@@H](CO)CC(=O)O[C@@H]3C[C@@H](CCCCc4cc(O)c(Br)cc4Br)O[C@@]1(C3)O2
GI50 [1]: 14.1 µM
GI50 [2]: 0.224 µM
Activity (Human gammaherpesvirus 4 [3]): 2.1%
GI50 (MKN-7): 6.46 µM
GI50 (HCT-116): 10.7 µM
GI50 (LOX IMVI): 2.82 µM
GI50 (SF-539): 10 µM
GI50 (ACHN): 5.75 µM
GI50 (SF-268): 12.6 µM
viability at 0.1 µM [4]: 40%
GI50 (NCI-H460): 1.23 µM
GI50 [5]: 0.891 µM
GI50 [6]: 14.5 µM
GI50 (DMS-114): 13.5 µM
GI50 (MKN-45): 3.72 µM
Activity (Human gammaherpesvirus 4 [7]): 2%
GI50 (DMS-273): 10.7 µM
GI50 (OVCAR-5): 10 µM
GI50 (MKN-28): 8.32 µM
logP [8]: 5
GI50 (MKN-74): 11 µM
GI50 [9]: 4.57 µM
GI50 (NCI-H522): 13.8 µM
GI50 (OVCAR-8): 15.8 µM
GI50 (NCI-H226): 15.1 µM
GI50 (HT-29): 15.5 µM
GI50 (U-251): 11.7 µM
Ki [10]: 0.093 µM
GI50 (HCT-15): 13.8 µM
GI50 (NCI-H23): 6.61 µM
GI50 (SF-295): 6.61 µM
viability at 1 µM [11]: 40%
GI50 (KM12): 4.79 µM
GI50 [12]: 10.2 µM
GI50 (PC-3): 3.89 µM
GI50 (A549): 4.9 µM
GI50 (SNB-75): 5.89 µM
GI50 (OVCAR-4): 15.5 µM
GI50 (MDA-MB-231): 2.95 µM
Ki [13]: 0.0041 µM
GI50 (St-4): 1.29 µM
GI50 (MCF7): 12.3 µM
GI50 (DU-145): 11.2 µM
GI50 (SK-OV-3): 15.8 µM
GI50 (SNB-78): 12.9 µM
GI50 (OVCAR-3): 6.17 µM

CCCCCCCCCCCCCC(=O)O[C@@H]1[C@@H](C)[C@@]2(O)[C@@H](C=C(CO)C[C@]3(O)C(=O)C(C)=C[C@@H]23)[C@@H]2C(C)(C)[C@]12OC(C)=O [PHORBOL MYRISTATE ACETATE]
Activity (Human gammaherpesvirus 4 [3]): 31.5%
Activity (Human gammaherpesvirus 4 [7]): 29.4%

Source: ChEMBL document CHEMBL2380295, “Structure-activity studies on the side chain of a simplified analog of aplysiatoxin (aplog-1) with anti-proliferative activity” (Bioorg Med Chem, 2013)
